Values after ≈ are worked out from the molar mass of the structure shown. Active and inactive are the calls of the source. No cut-off for these calls is given here.
Columns and labels:
[1] = test system: Entamoeba histolytica; test: Antiparasitic activity against Entamoeba histolytica HMI:IMSS trophozoites after 60 hrs; type: functional, organism-based, HM-1:IMSS
[2] = test system: Plasmodium falciparum; test: Antiparasitic activity against Plasmodium falciparum W2 infected in human erythrocytes after 72 hrs by FACS; type: functional, organism-based
[3] = test system: Trypanosoma brucei; test: Antiparasitic activity against Trypanosoma brucei 427 after 48 hrs; type: functional, organism-based
[4] = target: Methionine aminopeptidase 2 (Homo sapiens) (UniProt P50579); test: Inhibition of human MetAP2 assessed as residual activity at 800 nM after 8 hrs by Met-AMC based fluorescence assay
Methionine aminopeptidase 2 (Homo sapiens), sequence (P50579 2-478 limits assumed): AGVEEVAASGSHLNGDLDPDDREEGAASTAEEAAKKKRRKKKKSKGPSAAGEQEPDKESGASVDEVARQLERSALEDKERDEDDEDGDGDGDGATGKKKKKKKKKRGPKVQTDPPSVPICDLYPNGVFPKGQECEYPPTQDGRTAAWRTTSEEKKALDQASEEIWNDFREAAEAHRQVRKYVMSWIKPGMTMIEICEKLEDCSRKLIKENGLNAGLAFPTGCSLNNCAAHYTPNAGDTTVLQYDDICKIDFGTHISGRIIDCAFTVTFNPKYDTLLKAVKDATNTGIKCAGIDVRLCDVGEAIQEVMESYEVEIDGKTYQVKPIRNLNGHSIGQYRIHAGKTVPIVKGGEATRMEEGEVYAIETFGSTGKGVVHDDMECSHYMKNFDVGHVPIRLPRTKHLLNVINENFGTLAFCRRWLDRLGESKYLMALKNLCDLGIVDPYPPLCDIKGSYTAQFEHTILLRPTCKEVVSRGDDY
In short: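 Human MetAP2 (80 nM) preincubated with compound at 800 nM for 8 h; remaining free enzyme activity then read by Met-AMC fluorescence and reported as residual activity.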

[5] = test system: Leishmania donovani; test: Antiparasitic activity against Leishmania donovani at <100 ug/mL; type: functional, organism-based
[6] = test system: Plasmodium falciparum; test: Antiparasitic activity against Plasmodium falciparum D2 infected in human erythrocytes after 72 hrs by FACS; type: functional, organism-based
[7] = test system: Plasmodium berghei; test: Antiparasitic activity against Plasmodium berghei infected Swiss Webster mice (Mus musculus) assessed as protection against parasite infection at 25 mg/kg, subcutaneously administered every 12 hrs for 4 days measured after 12 days; type: functional, organism-based; parameters: dose 25 mg/kg
In short: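 P. berghei-infected mice, infected on Day 1, dosed subcutaneously with 25 mg/kg every 12 h; PBS-dosed controls. Survival followed over days post infection; each data point mean of triplicates.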

[8] = Entamoeba histolytica, HM-1:IMSS, 60 h, read-out: IC50
[9] = Plasmodium falciparum, W2, 72 h, read-out: IC50
[10] = Trypanosoma brucei, 427, 48 h, read-out: IC50
[11] = Plasmodium falciparum, D2, 72 h, read-out: IC50

Row | SMILES | IC50 [1, 8] | IC50 [2, 9] | IC50 [3, 10] | Activity [4] | IC50 [6, 11] | IC50 ([1]; BLD = below limit of detection) | IC50 ([2]; BLD = below limit of detection) | IC50 ([3]; BLD = below limit of detection) | IC50 ([6]; BLD = below limit of detection) | Activity [5] | Activity [7]
1 | CO[C@@H]1[C@H](OC(=O)NC(=O)CCl)CC[C@]2(CO2)[C@H]1[C@@]1(C)O[C@@H]1CC=C(C)C [O-CHLOROACETYLCARBAMOYLFUMAGILLOL] | 0.026 µg/mL (≈ 0.0647 µM) | 0.0123 µg/mL (≈ 0.0306 µM) | 2.8 µg/mL (≈ 6.97 µM) | – | – | – | – | – | – | – | –
2 | CO[C@@H]1[C@H](OC(=O)NCc2ccc(C(=O)O)cc2)CC[C@]2(CO2)[C@H]1[C@@]1(C)O[C@@H]1CC=C(C)C | 0.01 µg/mL (≈ 0.0218 µM) | 0.0205 µg/mL (≈ 0.0446 µM) | 42 µg/mL (≈ 91.4 µM) | 3% | – | – | – | – | – | Active | –
3 | CO[C@@H]1[C@H](OC(=O)/C=C/C=C/C=C/C=C/C(=O)O)CC[C@]2(CO2)[C@H]1[C@@]1(C)O[C@@H]1CC=C(C)C [FUMAGILLIN] | 0.005 µg/mL (≈ 0.0109 µM) | 0.0996 µg/mL (≈ 0.217 µM) | 26 µg/mL (≈ 56.7 µM) | – | – | – | – | – | – | – | –
4 | CO[C@@H]1[C@H](OC(=O)N[C@@H](C(=O)Nc2cccc(C(=O)O)c2)C(C)C)CC[C@]2(CO2)[C@H]1[C@@]1(C)O[C@@H]1CC=C(C)C | 0.497 µg/mL (≈ 0.913 µM) | – | 14 µg/mL (≈ 25.7 µM) | 4% | 0.136 µg/mL (≈ 0.25 µM) | – | – | – | – | inactive | –
5 | CO[C@@H]1[C@H](OC(=O)N[C@H]2CN3CCC2CC3)CC[C@]2(CO2)[C@H]1[C@@]1(C)O[C@@H]1CC=C(C)C | 1.26 µg/mL (≈ 2.9 µM) | 0.0394 µg/mL (≈ 0.0907 µM) | – | – | – | – | – | – | – | inactive | –
6 | CO[C@@H]1[C@H](OC(=O)N[C@@H](C(N)=O)C(C)C)CC[C@]2(CO2)[C@H]1[C@@]1(C)O[C@@H]1CCC(C)(C)O | – | – | – | 90% | – | BLD | BLD | BLD | – | inactive | –
7 | CO[C@@H]1[C@H](OC(=O)NC(C)(C)C(=O)N2CCN(Cc3ccccc3)CC2)CC[C@]2(CO2)[C@H]1[C@@]1(C)O[C@@H]1CC=C(C)C | 2.54 µg/mL (≈ 4.46 µM) | – | – | – | – | – | – | BLD | BLD | inactive | –
8 | CO[C@@H]1[C@H](OC(=O)N[C@@H](C(=O)NN2CCCCC2)C(C)C)CC[C@]2(CO2)[C@H]1[C@@]1(C)O[C@@H]1CC=C(C)C | 0.0643 µg/mL (≈ 0.127 µM) | – | 55 µg/mL (≈ 108 µM) | – | 0.0288 µg/mL (≈ 0.0567 µM) | – | – | – | – | inactive | –

Continued, in another order:

Row | IC50 [1, 8] | IC50 [2, 9] | IC50 [3, 10] | Activity [4] | IC50 [6, 11] | IC50 ([1]; BLD = below limit of detection) | IC50 ([2]; BLD = below limit of detection) | IC50 ([3]; BLD = below limit of detection) | IC50 ([6]; BLD = below limit of detection) | SMILES | Activity [5] | Activity [7]
9 | 1.39 µg/mL (≈ 2.59 µM) | – | 19 µg/mL (≈ 35.5 µM) | 5% | 0.0347 µg/mL (≈ 0.0648 µM) | – | – | – | – | CO[C@@H]1[C@H](OC(=O)N[C@@H](C(=O)NCCC2CCCN2C)C(C)C)CC[C@]2(CO2)[C@H]1[C@@]1(C)O[C@@H]1CC=C(C)C (some centres not stated) | inactive | Active
10 | 0.01 µg/mL (≈ 0.0244 µM) | 0.00774 µg/mL (≈ 0.0189 µM) | 28 µg/mL (≈ 68.2 µM) | 6% | – | – | – | – | – | CO[C@@H]1[C@H](OC(=O)NN2CCOCC2)CC[C@]2(CO2)[C@H]1[C@@]1(C)O[C@@H]1CC=C(C)C | inactive | –
11 | 0.087 µg/mL (≈ 0.199 µM) | 0.0367 µg/mL (≈ 0.0839 µM) | – | 8% | – | – | – | BLD | – | CO[C@@H]1[C@H](OC(=O)N2CCC(C(=O)O)CC2)CC[C@]2(CO2)[C@H]1[C@@]1(C)O[C@@H]1CC=C(C)C | inactive | –
12 | 2.28 µg/mL (≈ 4.47 µM) | – | 25 µg/mL (≈ 49 µM) | – | 0.0263 µg/mL (≈ 0.0516 µM) | – | – | – | – | CO[C@@H]1[C@H](OC(=O)N[C@@H](C(=O)NCCCN(C)C)C(C)C)CC[C@]2(CO2)[C@H]1[C@@]1(C)O[C@@H]1CC=C(C)C | inactive | –

From ChEMBL document CHEMBL1155352, “Antiparasitic activities of novel, orally available fumagillin analogs” (Bioorg Med Chem Lett, 2009)
